In one experiment the target is BRD4(BD1). The settings on record: read-out: KD,BD1, ref Faivre et al., 2020; cited from earlier work.
Another experiment has as its target BRD4(BD2). The conditions noted are these: read-out: KD,BD2, ref Faivre et al., 2020; cited from earlier work.
Experiment [1] deals with T1, BRD4 in MDA-MB-231 cells (Homo sapiens, UniProt O60885). As to the kind of experiment: TR-FRET BRD4 quantification, 96-well plate format. The experiment is classed as cell-based, H. sapiens. The conditions noted are these: MDA-MB-231, 30 min to 10 h, 96-well no wash-out. (In general: In TR-FRET formats the signal depends on donor and acceptor labels being close together.)

Another experiment has as its target Keap1-BTB domain (Homo sapiens, UniProt Q14145). The experiment can be described thus: TR-FRET ligand displacement assay, Keap1-BTB domain. The experiment is classed as binding.
The target in the next experiment is Keap1-Kelch domain (Homo sapiens, UniProt Q14145). The experiment can be described thus: TR-FRET ligand displacement assay, Keap1-Kelch domain. The experiment is classed as binding.
Sequence of Keap1-Kelch domain (Q14145 whole entry, the tested form may be a part): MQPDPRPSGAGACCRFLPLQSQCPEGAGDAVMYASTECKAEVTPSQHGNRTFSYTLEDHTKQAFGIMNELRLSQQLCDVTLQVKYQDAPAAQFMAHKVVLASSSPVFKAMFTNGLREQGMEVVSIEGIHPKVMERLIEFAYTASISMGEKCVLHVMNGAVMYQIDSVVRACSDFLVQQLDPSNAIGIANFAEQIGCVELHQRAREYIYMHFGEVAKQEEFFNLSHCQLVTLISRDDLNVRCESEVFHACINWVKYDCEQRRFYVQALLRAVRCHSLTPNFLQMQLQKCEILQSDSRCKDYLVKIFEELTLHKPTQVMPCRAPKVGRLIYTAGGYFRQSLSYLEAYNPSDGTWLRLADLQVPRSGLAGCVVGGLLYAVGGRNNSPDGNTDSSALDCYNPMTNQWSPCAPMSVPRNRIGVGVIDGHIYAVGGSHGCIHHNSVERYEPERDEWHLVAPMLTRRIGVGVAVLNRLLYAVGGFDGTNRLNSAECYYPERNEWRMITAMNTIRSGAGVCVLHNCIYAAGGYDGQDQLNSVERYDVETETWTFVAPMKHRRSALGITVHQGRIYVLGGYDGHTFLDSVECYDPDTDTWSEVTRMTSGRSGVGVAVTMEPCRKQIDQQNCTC
Experiment [2] has as its system full-length Keap1 and individual BRD4 bromodomains. The format is biochemical. The settings on record: BRD4(BD1) or BRD4(BD2).
Experiment [3] deals with T2, BRD4 in MCF7 cells (Homo sapiens, UniProt O60885). The experiment can be described thus: TR-FRET BRD4 quantification, 24-well plate format, MCF7. The conditions noted are these: MCF7, 5 h treatment, 1 h washout. The format is cell-based, H. sapiens.
Experiment [4] addresses T1, BRD4 in MDA-MB-231 cells. The experiment can be described thus: TR-FRET BRD4 quantification, 24-well plate format, MDA-MB-231. The settings on record: MDA-MB-231, 5 h treatment, 1 h washout. The experiment is classed as cell-based, H. sapiens.
Experiment [5] concerns the target T1, BRD4 in MDA-MB-231 cells. The experiment can be described thus: BRD4 ubiquitination by immunoprecipitation / Western blot. The format is cell-based, H. sapiens. The settings on record: MDA-MB-231, 5 h. A general note: A western blot detects proteins with antibodies after separation by electrophoresis.
The next experiment concerns BRD4. As to the kind of experiment: TR-FRET ligand displacement assays with recombinant BRD4. The settings on record: Figure 4B. The format is binding, human. The gist of the method: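 Tracer displacement of JQ1-FITC (20 nM) from 4 nM GST-BRD4(BD1) or GST-BRD4(BD2) with 4 nM CoraFluor-1 anti-GST VHH, in HEPES/NaCl/BSA/Tween buffer, pH 7.5. Endogenous BRD4 was tested in clarified MCF7 lysate at 0.8 mg/mL total protein. Floor was a 10 μM reference inhibitor; ceiling was no inhibitor. Four-parameter IC50 fits were converted to KD,app by Cheng-Prusoff using tracer KD,app.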

In experiment [6] the target is T1, BRD4 in MDA-MB-231 cells. The experiment can be described thus: BRD4 degradation rescue experiments, MDA-MB-231. The experiment is classed as cell-based, H. sapiens. The conditions noted are these: for Rescue of CS-JQ1-induced BRD4 degradation by co-treatment: MDA-MB-231, co-treatment with CS-JQ1, 5 h; for Rescue of dBET6-induced BRD4 degradation by co-treatment: MDA-MB-231, co-treatment with dBET6, 5 h.

The target of experiment [7] is T2, BRD4 in MCF7 cells. The experiment can be described thus: BRD4 degradation rescue experiments, MCF7. The format is cell-based, H. sapiens. The conditions noted are these: for Rescue of CS-JQ1-induced BRD4 degradation by co-treatment: MCF7, co-treatment with CS-JQ1, 5 h; for Rescue of dBET6-induced BRD4 degradation by co-treatment: MCF7, co-treatment with dBET6, 5 h.

The values that follow come from article PMC9391279 (Cell chemical biology, 2022).

Molecules are shown by their SMILES.

What is called Kd is the free concentration of one partner at which half of the binding sites on the other are occupied at equilibrium, for simple one-to-one binding.

Sequence of Keap1-BTB domain (Q14145 whole entry, the tested form may be a part): as above

Consider `CCS(=O)(=O)Nc1ccc(Oc2ccc(F)cc2F)c(-c2cn(C)c(=O)c3[nH]ccc23)c1` [ABBV-075, ABBV-075 (Mivebresib)], for which the Kd at BRD4(BD1) was 0.0138 µM; at BRD4(BD2), 0.0025 µM.
`Cc1ncsc1-c1ccc(CNC(=O)[C@@H]2C[C@@H](O)CN2C(=O)[C@@H](NC(=O)COCCOCCOCCNC(=O)C[C@@H]2N=C(c3ccc(Cl)cc3)c3c(sc(C)c3C)-n3c(C)nnc32)C(C)(C)C)cc1` [MZ1]: the “BRD4 degradation kinetics (in words)” value at BRD4 in MDA-MB-231 cells [1] was “slightly slower degradation kinetics”.
On to `CC1=C(O)C(=O)C=C2C1=CC=C1[C@@]2(C)CC[C@@]2(C)[C@@H]3C[C@](C)(C(=O)NCCCOCCOCCOCCCNC(=O)CC4N=C(c5ccc(Cl)cc5)c5c(sc(C)c5C)-n5c(C)nnc54)CC[C@]3(C)CC[C@]12C` (stereo partly drawn) [CS-JQ1, (2R,4aS,6aS,12bR,14aS,14bR)-N-(1-(4-(4-chlorophenyl)-2,3,9-trimethyl-6H-thieno[3,2-f][1,2,4]triazolo[4,3-a][1,4]diazepin-6-yl)-2-oxo-7,10,13-trioxa-3-azahexadecan-16-yl)-10-hydroxy-2,4a,6a,9,12b,14a-hexamethyl-11-oxo-1,2,3,4,4a,5,6,6a,11,12b,13,14,14a,14b-tetradecahydropicene-2-carboxamide], for which, at Keap1-BTB domain (compared with celastrol), the “Affinity for the Keap1 BTB domain (in words)” value was “slightly improved affinity”. On Keap1-Kelch domain, the “Binding to the Keap1 Kelch domain (in words)” value is on record as “lost the ability to bind”. The “Ternary complex formation between full-length Keap1 and individual BRD4 bromodomains” value in experiment [2] is “could induce ternary complex formation”. Further, on BRD4 in MDA-MB-231 cells [1], the “BRD4 degradation kinetics (in words)” value was “slightly slower kinetics”. In addition, the “BRD4 level by TR-FRET after treatment (in words)” value on BRD4 in MCF7 cells [3] is “dose-dependent and efficient degradation of BRD4”; at BRD4 in MDA-MB-231 cells [4], “dose-dependent and efficient degradation of BRD4”. In addition, the “Induction of BRD4 ubiquitination” value on BRD4 in MDA-MB-231 cells [5] is on record as “induce BRD4 ubiquitination”. The “Target engagement with BRD4 (in words)” value in the experiment on BRD4 is on record as “validated target engagement with BRD4”.
At Keap1-BTB domain, `COC(=O)[C@]12CCC(C)(C)C[C@H]1[C@H]1C(=O)C=C3[C@@]4(C)C=C(C#N)C(=O)C(C)(C)[C@@H]4CC[C@@]3(C)[C@]1(C)CC2` [CDDO-Me, bardoxolone methyl] gave a Kd of 0.024 µM. The “Rescue of CS-JQ1-induced BRD4 degradation by co-treatment” value on BRD4 in MDA-MB-231 cells [6] is on record as “not altered”.
Take `NS(=O)(=O)OC[C@@H]1C[C@@H](n2ccc3c(N[C@H]4CCc5ccccc54)ncnc32)C[C@@H]1O` [MLN4924]: the “Rescue of CS-JQ1-induced BRD4 degradation by co-treatment” value at BRD4 in MCF7 cells [7] and on BRD4 in MDA-MB-231 cells [6] was “restored BRD4 levels” in each case. Besides, the “Rescue of dBET6-induced BRD4 degradation by co-treatment” value at BRD4 in MCF7 cells [7] and on BRD4 in MDA-MB-231 cells [6] was “attenuated” in each case.
On to `Nc1cccc2c1C(=O)N(C1CCC(=O)NC1=O)C2=O` (stereo not drawn) [pomalidomide], for which the “Rescue of dBET6-induced BRD4 degradation by co-treatment” value on BRD4 in MCF7 cells [7] and on BRD4 in MDA-MB-231 cells [6] was “attenuated” throughout.
Regarding `CC1=C(O)C(=O)C=C2C1=CC=C1[C@@]2(C)CC[C@@]2(C)[C@@H]3C[C@](C)(C(=O)O)CC[C@]3(C)CC[C@]12C` [CS, celastrol], the “Rescue of CS-JQ1-induced BRD4 degradation by co-treatment” value on BRD4 in MCF7 cells [7] and on BRD4 in MDA-MB-231 cells [6] was “reduced CS-JQ1 degradation efficiency” throughout.
In the case of `CC(C)C[C@H](NC(=O)[C@H](Cc1ccccc1)NC(=O)c1cnccn1)B(O)O` [bortezomib], the “Rescue of dBET6-induced BRD4 degradation by co-treatment” value on BRD4 in MCF7 cells [7] and at BRD4 in MDA-MB-231 cells [6] was “attenuated” throughout.
With `NS(=O)(=O)OC[C@H]1C[C@@H](Nc2ccnc3cc(-c4cccc(SC(F)(F)F)c4)nn23)[C@H](O)[C@@H]1O` [MLN7243], the “Rescue of CS-JQ1-induced BRD4 degradation by co-treatment” value on BRD4 in MCF7 cells [7] and at BRD4 in MDA-MB-231 cells [6] was “restored BRD4 levels” each time. Besides, the “Rescue of dBET6-induced BRD4 degradation by co-treatment” value on BRD4 in MCF7 cells [7] and on BRD4 in MDA-MB-231 cells [6] was “attenuated” in each case.
